KCNQ1 act – human KCNQ1 channel potentiation or activation. actives 0.35% (n = 310,000). B-score at 10 µM. CHO-K1 KCNQ1, thallium flux FluxOR fluorescence; stronger effect = higher value. P51787;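 active = fluorescence ratio B-score, a plate-corrected score, at least three library SD, with initial intensity B-score within 5 SD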
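Assay system: CHO-K1 cells stably expressing KCNQ1. Medium: assay buffer for compound exposure, DMSO matched across wells. Timing: 37 °C overnight plating, 90-min dark dye load, 20-min compound pretreatment. Signal: kinetic FluxOR fluorescence, 10 s baseline plus 110 s post-stimulus.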
hERG rescue – hERG (human) protection from proarrhythmic block; AID 1511; actives 0.51% (n = 310,000); Q12809; CHO-hERG, FluxOR thallium flux, dofetilide IC70 present; activation (rescue from dofetilide block), less the hit threshold, % at 10 µM;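 active = activation above the mean of controls blocked by dofetilide plus 5 SD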;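 note: thallium influx through hERG after potassium depolarization seen as dye fluorescence rise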
KCNK9 inh – inhibitors of human KCNK9 two-pore domain potassium channel. Q9NPC2. HEK293 KCNK9, FluxOR thallium flux fluorescence; stronger effect = lower value. B-score at 10 µM. actives 1.2% (n = 310,000);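 active = ratio B-score over 3 SD below the library mean, with starting fluorescence within 5 SD of its mean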;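 note: negative B-score means less thallium flux so channel inhibition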
Target sequence (Q9NPC2 whole entry, looked up, the tested form may be a part): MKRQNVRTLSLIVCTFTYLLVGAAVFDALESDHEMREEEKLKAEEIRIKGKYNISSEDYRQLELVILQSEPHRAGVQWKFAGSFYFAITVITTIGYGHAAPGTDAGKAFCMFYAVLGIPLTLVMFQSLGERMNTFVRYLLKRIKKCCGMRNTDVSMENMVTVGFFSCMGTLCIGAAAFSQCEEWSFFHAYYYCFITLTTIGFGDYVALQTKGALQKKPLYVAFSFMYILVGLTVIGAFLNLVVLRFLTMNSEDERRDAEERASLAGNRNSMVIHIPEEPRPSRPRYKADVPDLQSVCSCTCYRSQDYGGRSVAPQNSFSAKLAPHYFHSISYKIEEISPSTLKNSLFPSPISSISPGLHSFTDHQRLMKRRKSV
Kir21 inh – Kir2.1 (mouse) channel inhibition. HEK293-Kir2.1, FluxOR thallium flux fluorescence; stronger effect = lower value. B-score at 10 µM. AID 1672. P35561. actives 0.85% (n = 310,000);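 active = fluorescence ratio B-score at or below minus 3 SD of library scores, with starting-brightness B-score within 2 SD, cut at about -4.2 in these data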;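 note: channel flux triggered by added potassium and thallium sulfate stimulus; B-score of peak minus minimum fluorescence over baseline after thallium stimulus; more negative B-score means stronger Kir2.1 block with less thallium influx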
KCNK3 block – human KCNK3 channel inhibition, primary screen. AID 602410. actives 0.84% (n = 340,000). CHO-KCNK3 thallium flux, FluxOR fluorescence; stronger effect = lower value. B-score at 10 µM. O14649;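 active = B-score under library mean minus 4 SD, starting fluorescence ratio at most library mean plus 5 SD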;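 note: more negative B-score means stronger inhibition of thallium flux through KCNK3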
KCNQ1 inh – human KCNQ1 channel inhibition; CHO-K1 KCNQ1, FluxOR thallium flux fluorescence; stronger effect = higher value; actives 1.3% (n = 310,000); AID 2642; B-score at 10 µM;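 active = compounds whose thallium flux B-score, printed positive for inhibition, exceeds three library SD while starting fluorescence stays within three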;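 note: channel opened by potassium depolarization with thallium stimulus after 20 min compound exposure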
KCNK3 confirm – confirmation of human KCNK3 two-pore domain potassium channel inhibitors. shares compounds with KCNK3 block. CHO-KCNK3 thallium flux, FluxOR fluorescence; 0% buffer, 100% carvedilol maximal block. ratio percent of control, % at 10 µM. actives 99% (n = 2,400);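 active = ratio percent of control, averaged over triplicates, above buffer control mean plus 5 SD, cut at about 64% in these data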;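 note: ratio is the fluorescence rise from min to max over baseline after thallium stimulus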
KCNK3 noninduced – activity in cells without induced KCNK3 expression; shares compounds with KCNK3 block; non-induced KCNK3 parental cells, FluxOR thallium flux; stronger effect = lower value; thallium flux ratio (lower = more inhibition) at 10 µM; actives 40% (n = 2,400);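 active = thallium flux ratio, averaged over three wells, more than 5 SD below the buffer control mean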;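 note: host cells are CHO cells without KCNK3 induction; ratio is peak minus trough fluorescence over baseline then normalized to buffer controls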
Active calls of the source: *; i = inactive; · = no result shown. Most compounds without a hit are left out; they make up all but 3.8% or so of the library.

SMILES	KCNQ1 act	hERG rescue	KCNK9 inh	Kir21 inh	KCNK3 block	KCNQ1 inh	KCNK3 confirm	KCNK3 noninduced
CCCCNC(=O)c1onc(CSc2ccc(Cl)cc2)c1C(=O)NCCCC	i	-5	i	1.2	i	i	·	·
COc1ccc(-c2nn3c(-c4ccccc4)nnc3s2)cc1	i	-7	i	-1.8	i	i	·	·
COc1cccc(CNC(=O)c2ccccc2SCC(=O)N2CCCC2)c1	i	-8	i	-0.98	i	i	·	·
CCC(C)c1ccc(NC(=O)Nc2cnccn2)cc1 (stereo not drawn)	i	-9	i	0.45	i	i	·	·
COc1ccc(NS(=O)(=O)c2cccs2)cc1S(=O)(=O)N1CCOCC1	i	-6	i	0.24	i	i	·	·
O=C(Nc1cccc(-n2cnnn2)c1)c1cccs1	i	-10	i	-0.55	-10*	i	79*	i
Cc1cc(/C=C(\C#N)C(=O)OCC(=O)NC(=O)NC(C)(C)C)c(C)n1CCC(C)C	i	-3	i	-0.02	-8.7*	i	125*	i
FC(F)(F)C1=Nc2cccc3cccc(c23)N1	·	·	·	·	-13*	·	127*	0.11*
Cc1noc(C)c1COc1cccc(C(=O)OCCOc2ccc(F)cc2)c1	i	-8	i	0.59	-14*	i	116*	i
CC(C)(C)c1cc(C(=O)NNc2cc(C(F)(F)F)ccc2Cl)n(Cc2ccccc2)n1	i	-10	i	1.9	-19*	8*	139*	0.13*
Cc1ccc2[nH]c3c(N4CCN(Cc5ccccc5)CC4)ncnc3c2c1	i	-25	i	-1.8	-10*	i	130*	0.11*
COc1ccc(C(=O)Nc2cccc(NC(=O)c3cccs3)c2)cc1OC	i	-7	i	-0.94	i	i	·	·
O=C(Nc1cccc(-c2nc3ccccc3[nH]2)c1)c1ccccn1	i	-10	-7.1*	1.8	-13*	i	109*	i
N#Cc1nc(-c2ccco2)oc1N1CCN(c2cccc(Cl)c2)CC1	i	-10	i	1.2	-9.6*	i	111*	i
COCCc1ncc(CN2CCCC(C(=O)Nc3cccc(-c4cccc(C)c4)c3)C2)cn1 (stereo not drawn)	i	-11	i	-0.18	-9*	i	91*	i
O=C(Cc1ccc(Br)cc1)Nc1ccccc1Sc1ccccc1	i	3	i	0.36	i	i	·	·
O=C1N(Cc2cccc(Cl)c2)C[C@@H]2C[C@@H](c3ccco3)N3CCC[C@@]123	i	-8	i	0.07	-9.2*	i	88*	i
Cc1cc(C)cc(OCC(=O)Nc2ccccc2N2CCCCC2)c1	i	-1	i	-1.9	-10*	i	94*	i
COc1ccc(C2CC(c3ccccc3)=NN2C(=O)COC(=O)c2cccc(N)c2)cc1 (stereo not drawn)	·	·	·	·	i	·	·	·
Cc1ccccc1Oc1cc(NC(=O)CCCn2nc(C)c([N+](=O)[O-])c2C)cc([N+](=O)[O-])c1	i	-7	i	1.3	-9.3*	i	119*	i
C#CCOCCOCCOCCNc1nc(N2CCN(C(=O)Cn3cc(CCO)nn3)CC2)nc(N2CCN(C(=O)Cn3cc(CCCCN)nn3)CC2)n1	·	·	·	·	i	·	·	·
O=c1c2ccccc2nc(SCc2nc3ccccc3s2)n1Cc1ccco1	i	-5	i	0.13	-12*	i	127*	0.15*
CSc1nc2ccccc2cc1/C=C(\C#N)c1cccc(C)c1	i	-7	i	1.8	i	i	·	·
COc1ccc(S(=O)(=O)N(C)C)cc1NC(=O)CCCSc1ccccc1	i	-7	i	-0.45	i	i	·	·
CN(C)c1cc(-c2ccc(Cl)cc2Cl)oc(=O)c1Cl	i	-6	i	1.2	i	i	·	·
SMILES	KCNQ1 act	hERG rescue	KCNK9 inh	Kir21 inh	KCNK3 block	KCNQ1 inh	KCNK3 confirm	KCNK3 noninduced
CC1CCCC(C)N1C(=O)COC(=O)CCC(=O)c1ccc(F)cc1 (stereo not drawn)	·	·	·	·	i	·	·	·
CCCN1C(=O)/C(=C/c2cc(C)n(C)c2C)SC1=Nc1ccc(OC)cc1	i	-8	i	-0.76	-11*	i	101*	0.15*
CCOC(=O)c1ccccc1NC(=O)COC(=O)CC1CCCCC1	i	-6	i	-0.62	-9.7*	i	105*	0.15*
COc1cccc(CNCc2ccco2)c1O	i	-3	i	-1.1	i	i	·	·
COc1cc(C(=O)N/N=C/c2ccc(OC(=O)c3cccc(C)c3)c(OC)c2)ccc1O	i	-21	i	-1.9	-8.7*	8*	82*	i
CCN(CC(=O)Nc1cc(Cl)ccc1C)C(=O)c1ccc2c(c1)NC(=O)C(C)S2 (stereo not drawn)	i	-18	i	1.1	i	i	·	·
Cn1cccc1-c1nc2ccc(NC(=O)c3ccccc3)cc2[nH]1	i	-19	i	-1.3	-11*	i	103*	i
Nc1c(Br)cc(Br)c2c1-c1ccc([N+](=O)[O-])cc1C2	·	·	·	·	i	·	·	·
CCOc1ccccc1Nc1nnc(SCC(=O)NC2CCS(=O)(=O)C2)s1 (stereo not drawn)	·	·	·	·	i	·	·	·
O=C(C1CCC(=O)N(C2CC2)C1)N1CCC(Oc2ccccc2F)CC1 (stereo not drawn)	i	-12	i	-0.35	i	i	·	·
CCOC(=O)N1CCN(C(=O)CSCC(=O)Nc2nc(-c3ccc(-c4ccccc4)cc3)cs2)CC1	i	-15	i	0.46	-10*	6*	117*	0.15*
O=C(Cn1cnc([N+](=O)[O-])n1)c1ccc(O)c(O)c1	i	-3	-8*	-0.06	-9.2*	i	79*	i
O=C1OC(c2ccccc2)(c2ccc3cc(O)ccc3c2)c2ccccc21 (stereo not drawn)	·	·	·	·	-16*	·	128*	0.11*
O=C(Cc1ccccc1)N/N=C/c1cc(Br)cc(Br)c1O	i	-7	i	-0.68	i	i	·	·
COc1ccc(NC(=O)CN(C)C(=O)c2cc3c(s2)CCC(C)C3)cc1 (stereo not drawn)	i	-13	i	-1.5	i	i	·	·
COc1ccc(NC(=S)N/N=C/c2cccn2Cc2ccccc2F)cc1	i	-6	i	2.5	i	i	·	·

Assay outcomes deposited in PubChem by Johns Hopkins Ion Channel Center.
